The values below come from PubChem BioAssay AID651654 (Broad Institute, 2012).

Where “and” joins values, the source holds several entries; their conditions need not be identical. Identical values can stand only once. Among all 360,000 compounds or so, about 740 (0.21%) were called active. For the sample, actives were picked, then their nearest neighbours and some compounds at random. Values without a mark were called inactive.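 The calls were made as follows: active = mean lysis activity across replicates of at least 80%, whatever share of replicates individually reach that level; inactive = mean lysis activity below 80%.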

The assay can be described thus: Cryptococcus neoformans cell lysis inducers, primary screen, AK release luminescence, single concentration (AID 651654). To be noted: C. neoformans lysis, adenylate kinase release luminescence, 4 h; at 15 µM; hits give high values; normalised: neutral wells 0, clomiphene wells 100. An outline of the steps:
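Schedule: static 4 h at 37 °C with compound, 1 h detection; system: C. neoformans cells; benchmarks: Clomiphene as positive control; buffer or medium: fresh YPD medium; measure: luminescence rise reflecting yeast cell lysis; measured by: luminescent adenylate kinase detection reagent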
As to `COc1ccc(S(=O)(=O)N(C)C[C@@H]2Oc3ccc(NC(=O)Nc4c(C)noc4C)cc3C(=O)N([C@H](C)CO)C[C@@H]2C)cc1`, the lysis activity is -0.689% and -2.77%.
The figure for `Cc1ccc(S(=O)(=O)Nc2ccc3c(c2)C(=O)N([C@H](C)CO)C[C@@H](C)[C@H](CN(C)C(=O)Nc2ccc(C(F)(F)F)cc2)OCCCC[C@H](C)O3)cc1` is -2.02%; for `C[C@@H]1CN([C@H](C)CO)C(=O)Cc2cc(NC(=O)Nc3cccc4ccccc34)ccc2O[C@@H]1CN(C)Cc1ccc(C(=O)O)cc1` it is 105% (active); for `C[C@H](CO)N1C[C@H](C)[C@H](CN(C)C)Oc2c(NC(=O)C3CCOCC3)cccc2C1=O` it is -4.63%.
The figure for `C/C=C/c1ccc2c(c1)O[C@H](CN(C)C(=O)Nc1ccc(OC)cc1)[C@@H](C)CN([C@H](C)CO)S2(=O)=O` is -3.44%; for `CC(=O)N(C)C[C@@H]1Oc2cc(-c3cncnc3)ccc2S(=O)(=O)N([C@@H](C)CO)C[C@H]1C` it is 0.747%; for `COc1cccc(C(=O)Nc2ccc3c(c2)C(=O)N(C)C[C@@H](OC)[C@@H](C)CN(C)[C@@H](C)CO3)c1` it is -1.94%.
For the molecule `CC(OC(=O)c1cc2ccccc2[nH]1)C(=O)N(C)c1ccccc1` (stereo not drawn), the lysis activity was -1.83%.
For `CO[C@@H]1CN(C)C(=O)c2cc(NC(=O)Nc3cccc(F)c3)ccc2OC[C@H](C)N(C)C[C@@H]1C`, the lysis activity was 98.7% (active).
The figure for `C[C@H](CO)N1C[C@H](C)[C@@H](CN(C)Cc2ccccc2C(F)(F)F)OCc2cn(nn2)CCCC1=O` is -8.12%.
The value for `Cc1ccc(-c2cnc3c(c2)C(=O)N([C@@H](C)CO)C[C@H](C)[C@H](CN(C)C(=O)c2cccnc2)O3)cc1` was -0.96%.
The value for `Cc1noc(C)c1NC(=O)Nc1ccc2c(c1)CC(=O)N([C@@H](C)CO)C[C@H](C)[C@@H](CN(C)CC1CCCCC1)O2` was 4.38%; that for `C[C@@H]1CN([C@@H](C)CO)S(=O)(=O)c2ccc(-c3ccc(C(=O)N(C)C)cc3)cc2O[C@@H]1CN(C)C(=O)Cc1ccccn1` was 0.616%.
As to `C[C@H](CO)N1C[C@H](C)[C@@H](CN(C)CC2CCOCC2)Oc2ncc(C#Cc3ccc(F)cc3)cc2C1=O`, the lysis activity was 1.59% (active).
The value for `C[C@@H]1CN([C@@H](C)CO)C(=O)c2cc(NS(=O)(=O)c3cn(C)cn3)ccc2O[C@@H](C)CCCCO[C@H]1CN(C)S(=O)(=O)c1cn(C)cn1` was 1.43%; that for `CCC(=O)N1C[C@@H](C)[C@H](OC)CN(C)C(=O)c2ccc(NC(=O)c3ccc(F)cc3)cc2OC[C@@H]1C` was -5.87%; that for `COc1cccc(S(=O)(=O)N[C@H]2CC[C@@H](CC(=O)NCc3ccc(F)cc3)O[C@@H]2CO)c1` was 3.95%.
The value for `C[C@@H]1CN([C@H](C)CO)C(=O)c2cc(C#CC3CCCC3)cnc2O[C@H]1CN(C)S(C)(=O)=O` was -1.11%.
